These results are taken from ChEMBL document CHEMBL1129980, “New non-peptide endothelin-A receptor antagonists: synthesis, biological properties, and structure-activity relationships of 5-(dimethylamino)-N-pyridyl-,-N-pyrimidinyl-,-N-pyridazinyl-, and -N-pyrazinyl-1-naphthalenesulfonamides” (J Med Chem, 1997).

SMILES strings stand for the structures.

Series [1] deals with T1, Endothelin-1 receptor (Homo sapiens) (UniProt P25101).
T1 sequence (whole entry): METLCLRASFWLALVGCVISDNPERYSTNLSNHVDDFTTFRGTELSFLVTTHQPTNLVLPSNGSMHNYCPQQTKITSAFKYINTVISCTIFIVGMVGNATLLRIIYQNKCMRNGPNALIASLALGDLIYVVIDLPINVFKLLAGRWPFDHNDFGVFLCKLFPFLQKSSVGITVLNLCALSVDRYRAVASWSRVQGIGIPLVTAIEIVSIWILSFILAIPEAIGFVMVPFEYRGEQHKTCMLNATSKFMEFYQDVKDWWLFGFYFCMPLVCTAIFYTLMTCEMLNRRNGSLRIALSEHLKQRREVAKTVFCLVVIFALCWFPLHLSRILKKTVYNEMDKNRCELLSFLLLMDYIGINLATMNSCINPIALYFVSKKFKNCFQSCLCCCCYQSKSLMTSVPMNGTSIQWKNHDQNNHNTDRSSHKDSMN
As to the kind of experiment: Percent inhibition at 10 uM of displacement of radiolabeled endothelin-1 [125-I]ET-1 from membranes prepared from cloned human Endothelin A receptor expressed in mouse erythroleukemic (MEL) cells. Format: cell membranes.

Series [2] deals with T2, Endothelin-1 receptor (Homo sapiens, UniProt P25101).
T2 sequence (P25101 whole entry): T1 sequence (whole entry)
The series is described as follows: Inhibition of specific binding of [125-I]ET-1 to human endothelin A receptor.

Series [3] has as its system Rattus norvegicus. The series is described as follows: Mean dose ratio(MDR) for inhibition of pressor response 5 hr after oral administration of compound at 10 mg/kg to conscious, normotensive rats. The series is classed as functional. The essentials:
(§1)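 Male Alderley Park Wistar rats (220–260 g, n = 6) were catheterized (arterial and venous) under Saffan anesthesia and tested conscious. Cumulative big ET-1 i.v. dose–response curves (0.1–4.0 nmol/kg) were run before and at set times after oral compound. The big ET-1 dose raising mean arterial pressure by 30 mmHg gave the dose-ratio shift, averaged to a mean dose ratio.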

For series [4], the system named is Rattus norvegicus. The series is described as follows: Mean dose ratio(MDR) for inhibition of pressor response 1 hr after oral administration of compound at 10 mg/kg to conscious, normotensive rats. The series is classed as functional. An outline of the steps:
as §1

Series [5] deals with Rattus norvegicus. The series is described as follows: Mean dose ratio(MDR) for inhibition of pressor response 5 min after intravenous administration of compound at 10 mg/kg to pithed rats. The series is classed as functional. The essentials: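 Male Alderley Park Wistar rats (280–320 g, n = 4) were pithed under halothane, with arterial and venous catheters placed. Cumulative big ET-1 dose–response curves (0.1–4.0 nmol/kg) were run before and 5 min after i.v. compound. The big ET-1 dose raising mean arterial pressure by 30 mmHg gave the dose ratio, reported as a mean with 95% confidence limits.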

The subject of series [6] is Rattus norvegicus. The series is described as follows: Mean dose ratio(MDR) for inhibition of pressor response 0.5 hr after oral administration of compound at 10 mg/kg to conscious, normotensive rats. Format: functional. The essentials:
as §1

A short description of series [7]: Acidity constant was measured. The series is classed as ADME.
Series [8] relates to Rattus norvegicus. The series is described as follows: Mean dose ratio(MDR) for inhibition of pressor response 3 hr after oral administration of compound at 10 mg/kg to conscious, normotensive rats. Format: functional. The essentials:
as §1

The species entered for another series is Cavia porcellus. As to the kind of experiment: Antagonism of ET-A induced contractile response in guinea pig portal vein. The settings on record: read-out: pA2 (converted). The series is classed as functional. The essentials:
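A portal vein ring (about 4 mm) from guinea pigs of either sex (>250 g, n = 3–6) was held for isometric recording of circular muscle in oxygenated Krebs (95% O2/5% CO2) at 32 °C. After about 1.5 h equilibration, a cumulative partial big ET-1 curve was run in 3-fold steps up to >100 mg tension.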

Series [9] deals with T2, Endothelin-1 receptor. As to the kind of experiment: Inhibition of specific binding of [125-I] ET-1 to human Endothelin A receptor. An outline of the steps: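 Membranes from mouse erythroleukemic MEL-C88 cells expressing cloned human ETA were incubated with [125I]ET-1 (30 pM final) and competing ligands for 180 min at 30 °C. Incubation was stopped by filtration through GF/B filters, and bound radioligand was counted by gamma counting. pIC50 was taken from inhibition of specific binding; n is given per compound.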

Molecule `CN(C)c1cccc2c(S(=O)(=O)Nc3ncc(Br)nc3OCc3ccccc3)cccc12` showed an inhibition in series [1] of under 30%.
With `CN(C)c1cccc2c(S(=O)(=O)Nc3ccc(Cl)cc3)cccc12`, in [1], the inhibition amounted to 30%. This molecule also gave a half-maximal inhibitory concentration (IC50) on Endothelin-1 receptor [2] of 7940 nM.
Taken in the same sequence, the figures for `COc1ccc(NS(=O)(=O)c2cccc3c(N(C)C)cccc23)nn1` were 92% and 316 nM.
In turn, `CN(C)c1cccc2c(S(=O)(=O)Nc3cnc(Br)nc3)cccc12` came in with an inhibition in series [1] of 88%. Besides, on Endothelin-1 receptor [2], the 50% inhibitory concentration (IC50) is 631 nM.
In turn, `Cc1cc(Br)cnc1NS(=O)(=O)c1cccc2c(N(C)C)cccc12` gave an inhibition in [1] of 94%. Further, at Endothelin-1 receptor [2], the IC50 is 316 nM.
Molecule `CN(C)c1cccc2c(S(=O)(=O)Nc3ccccn3)cccc12` came in with an inhibition in [1] of under 30%.
Take `Cc1noc(NS(=O)(=O)c2cccc3c(N(C)C)cccc23)c1C` [BMS-182874]: the MDR in the series on Rattus norvegicus [3] is 1.55; in the series with Rattus norvegicus [4] it was 2.28; in the series on Rattus norvegicus [5], 2.68; in the series with Rattus norvegicus [6] it was 3.37; with Rattus norvegicus [8], 2.18. In [1], the inhibition was 98%. Also, the pKa in series [7] was 4.5.
In turn, `Cc1cnc(NS(=O)(=O)c2cccc3c(N(C)C)cccc23)cn1` came in with an inhibition in [1] of 91%. The IC50 on Endothelin-1 receptor [2] was 1260 nM.
`CN(C)c1cccc2c(S(=O)(=O)Nc3ccc(I)cn3)cccc12`: the inhibition in series [1] was 84%. The molecule further had a half-inhibitory concentration (IC50) at Endothelin-1 receptor [2] of 5010 nM.
Taken in the same sequence, the figures for `CN(C)c1cccc2c(S(=O)(=O)Nc3cnc(Br)cn3)cccc12` were 96% and 126 nM.
For `Cc1cc(NS(=O)(=O)c2cccc3c(N(C)C)cccc23)nnc1Cl` the same measures were 64% and 5010 nM.
Molecule `COc1nc(Br)cnc1NS(=O)(=O)c1cccc2ccccc12` displayed an inhibition in series [1] of 83%.
`Cc1cc(Cl)nnc1NS(=O)(=O)c1cccc2c(N(C)C)cccc12` displayed an inhibition in [1] of 89%. Besides, at Endothelin-1 receptor [2], the IC50 was 398 nM.
`CN(C)c1cccc2c(S(=O)(=O)Nc3cccnn3)cccc12` had an inhibition in series [1] of under 30%.
`CN(C)c1cccc2c(S(=O)(=O)Nc3cnccn3)cccc12` had an inhibition in series [1] of 58%. In addition, on Endothelin-1 receptor [2], the 50% inhibitory concentration (IC50) was 1000 nM.
With `CCOc1ccc(NS(=O)(=O)c2cccc3c(N(C)C)cccc23)nn1`, the inhibition in [1] was 64%. Moreover, the IC50 at Endothelin-1 receptor [2] was 3980 nM.
In the case of `CN(C)c1cccc2c(S(=O)(=O)Nc3ncc(Br)nc3O)cccc12`, the inhibition in series [1] is 81%.
`CN(C)c1cccc2c(S(=O)(=O)Nc3ccc(Cl)nc3)cccc12`: the inhibition in series [1] was determined as 81%. The molecule further gave a half-maximal inhibitory concentration (IC50) on Endothelin-1 receptor [2] of 1260 nM.
As to `CN(C)c1cccc2c(S(=O)(=O)Nc3ncc(Br)cn3)cccc12`, in series [1], the inhibition turned out to be 80%. The molecule further gave an IC50 at Endothelin-1 receptor [2] of 2000 nM.
Consider `COc1nc(Cl)cnc1NS(=O)(=O)c1cccc2c(N(C)C)cccc12`, for which the Kb in the series filed under Cavia porcellus was 63.1 nM. Further, the MDR is 2.07 with Rattus norvegicus [3]; 4.42 with Rattus norvegicus [4]; 8.87 with Rattus norvegicus [5]; 3.91 with Rattus norvegicus [6]; 2.54 in the series on Rattus norvegicus [8]. This molecule also showed an inhibition in [1] of 97%. This molecule also had an IC50 on Endothelin-1 receptor [2] of 10 nM. This molecule yielded a pKa in series [7] of 5.
Turning to `CCN(C)c1cccc2c(S(=O)(=O)Nc3ncc(Br)nc3OC)cccc12`, the inhibition in [1] worked out at 99%. The IC50 on Endothelin-1 receptor [9] is 12.6 nM.
As to `CN(C)c1cccc2c(S(=O)(=O)Nc3ccc(Cl)cn3)cccc12`, in [1], the inhibition was 95%. Also, the IC50 at Endothelin-1 receptor [2] was 2000 nM.
On to `Cc1ccc(NS(=O)(=O)c2cccc3c(N(C)C)cccc23)nn1`, for which, in [1], the inhibition came to 68%. On Endothelin-1 receptor [2], this molecule gave a 50% inhibitory concentration (IC50) of 1580 nM.
For `Cc1nc(Br)cnc1NS(=O)(=O)c1cccc2c(N(C)C)cccc12` the same measures were 96% and 631 nM.
Turning to `COc1nc(C)cnc1NS(=O)(=O)c1cccc2c(N(C)C)cccc12`, the inhibition in series [1] was 98%. Moreover, on Endothelin-1 receptor [2], the IC50 was 7.94 nM.
Taken in the same sequence, the figures for `CN(C)c1cccc2c(S(=O)(=O)Nc3ccc(Br)nn3)cccc12` were 95% and 251 nM.
Taken in the same sequence, the figures for `CCc1nc(Br)cnc1NS(=O)(=O)c1cccc2c(N(C)C)cccc12` were 68% and 2510 nM.
For `Cc1ccc(NS(=O)(=O)c2cccc3c(N(C)C)cccc23)nc1` the same measures were 79% and 1580 nM.
Regarding `CN(C)c1cccc2c(S(=O)(=O)Nc3cccnc3)cccc12`, the inhibition in series [1] is under 30%.
In series [1], `CCOc1nc(Br)cnc1NS(=O)(=O)c1cccc2c(N(C)C)cccc12` gave an inhibition of 92%. Also, the 50% inhibitory concentration (IC50) on Endothelin-1 receptor [2] was 501 nM.
For `CN(C)c1cccc2c(S(=O)(=O)Nc3ncc(Cl)cn3)cccc12` the same measures were 84% and 1580 nM.
Taken in the same sequence, the figures for `CCNc1cccc2c(S(=O)(=O)Nc3ncc(Br)nc3OC)cccc12` were 95% and 2.51 nM.
For `COc1nc(Br)cnc1NS(=O)(=O)c1cccc2c(N(C)C)cccc12` the same measures were 93% and 63.1 nM.
`CN(C)c1cccc2c(S(=O)(=O)Nc3ncc(Br)nc3C#N)cccc12` had an inhibition in series [1] of under 30%.
On the same count and under the same terms, in the case of `CCCc1nc(Br)cnc1NS(=O)(=O)c1cccc2c(N(C)C)cccc12` it was under 30%.
The same measure, in the same setting: in the case of `CN(C)c1cccc2c(S(=O)(=O)Nc3ccc(C#N)nn3)cccc12` it was under 30%.
Consider `CN(C)c1cccc2c(S(=O)(=O)Nc3ccc(Br)cn3)cccc12`, for which the inhibition in [1] is 91%. Also, the half-maximal inhibitory concentration (IC50) on Endothelin-1 receptor [2] was 1580 nM.
Consider `CN(C)c1cccc2c(S(=O)(=O)Nc3ccc(Cl)nn3)cccc12`, for which the inhibition in series [1] amounted to 70%. The concentration for half-maximal inhibition (IC50) at Endothelin-1 receptor [2] is 200 nM.
`CNc1cccc2c(S(=O)(=O)Nc3ncc(Br)nc3OC)cccc12` gave an inhibition in series [1] of 100%. This molecule also gave a 50% inhibitory concentration (IC50) on Endothelin-1 receptor [2] of 15.8 nM.
In turn, `Cc1nc(NS(=O)(=O)c2cccc3c(N(C)C)cccc23)ccc1Br` showed an inhibition in series [1] of 54%. Further, on Endothelin-1 receptor [2], the IC50 was 10000 nM.
For `CN(C)c1cccc2c(S(=O)(=O)Nc3ccc(Br)cc3)cccc12` the same measures were 72% and 3160 nM.
Taken in the same sequence, the figures for `CN(C)c1cccc2c(S(=O)(=O)Nc3ccc(Br)nc3)cccc12` were 95% and 251 nM.
On to `CN(C)c1cccc2c(S(=O)(=O)Nc3ncc(Br)[nH]c3=O)cccc12`, for which the IC50 on Endothelin-1 receptor [2] was 5010 nM.
In series [1], `CN(C)c1cccc2c(S(=O)(=O)Nc3ncccn3)cccc12` registered an inhibition of 54%.
Molecule `CN(C)c1cccc2c(S(=O)(=O)Nc3cnc(Cl)cn3)cccc12` registered an inhibition in series [1] of 97%. This molecule also gave a half-maximal inhibitory concentration (IC50) at Endothelin-1 receptor [2] of 158 nM.
